Several values for one entry are separate records, joined by “and”; a condition that tells them apart may be missing. Identical values can stand only once.
What was measured:
Mus musculus [1] = organism: Mus musculus; experiment: Percent of maximum response was tested to augment the antibody response of B cells to sheep red blood cell challenge; type: functional
In short: (§1)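 CBA/CaJ spleen cells depleted of T cells with anti-T cell monoclonal antibody (1:1000, 30 min, 4 °C) then complement (37 °C, 45 min). Cultured ± 0.1% SRBC antigen in serum-containing medium with compound from zero to 10⁻³ M for 4 d. Plaque-forming cells counted in agarose with guinea pig complement. ED50 and maximal response relative to a concurrent standard.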

YAC-1 [2] = experiment: Percent of maximum response was tested for its ability to stimulate the natural killer response in murine in vitro cell assays; type: functional, Mus musculus
Mus musculus [3] = experiment: In vivo natural killer cell response in splenocytes of mice injected with 2 mg subcutaneous dose. % lysis of YAC-1 cells at effector: target ratio of 200:1; type: functional
In short: (§2)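 Mice dosed subcutaneously with 2 mg compound, with sesame oil as the vehicle control. Splenocytes were harvested 48 h after dosing and assayed in a 4-h ⁵¹Cr-release test against 5 × 10⁴ labelled YAC-1 cells at four effector:target ratios. Results are mean % lysis ± one standard deviation, 3–5 mice per group.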

Mus musculus [4] = organism: Mus musculus; experiment: Ability to act as B-cell mitogens; type: functional; conditions: read-out: ED50 (the source's name)
In short: (§3)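 CBA/CaJ mouse spleen cells (1 × 10⁵/0.2 mL) exposed to graded compound concentrations, dissolved in water or DMSO and diluted in medium, for 24 h. [³H]thymidine then added for a further 24 h; incorporation by scintillation counting. ED50 and maximal response expressed relative to a concurrently run standard (loxoribine in most cases).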

YAC-1 [5] = experiment: Stimulation of natural killer (NK) response in Yac-1 cell line (mouse, lymphoma); type: functional; conditions: read-out: ED50 (the source's name)
Mus musculus [6] = experiment: In vivo natural killer cell response in splenocytes of mice injected with 2 mg parenteral dose. % lysis of YAC-1 cells at effector: target ratio of 25:1; type: functional
In short: (§4)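 Each mouse received 2 mg compound, and spleens were taken at 48 h. Splenocyte NK activity was measured as specific lysis of 5 × 10⁴ ⁵¹Cr-labelled YAC-1 cells over 4 h at four effector:target ratios. Results are mean % lysis ± one standard deviation, N = 3–5 mice per group.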

Mus musculus [7] = experiment: In vivo natural killer cell response in splenocytes of mice injected with 2 mg parenteral dose. % lysis of YAC-1 cells at effector: target ratio of 50:1; type: functional; in short: as §4
Mus musculus [8] = experiment: In vivo natural killer cell response in splenocytes of mice injected with 2 mg intravenous dose. % lysis of YAC-1 cells at effector: target ratio of 50:1; type: functional
In short: (§5)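 Mice dosed intravenously with 2 mg compound, with saline as the vehicle control. Spleens were removed 48 h later. Splenocytes were tested against 5 × 10⁴ ⁵¹Cr-labelled YAC-1 target cells in a 4-h ⁵¹Cr-release assay at four effector:target ratios. Results are mean % lysis ± one standard deviation, N = 3–5 mice per group.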

Mus musculus [9] = organism: Mus musculus; experiment: Percent of maximum response was tested for its ability to act as B-cell mitogens (mitogenicity); type: functional; in short: as §3
Mus musculus [10] = experiment: In vivo natural killer cell response in splenocytes of mice injected with 2 mg subcutaneous dose. % lysis of YAC-1 cells at effector: target ratio of 25:1; type: functional; in short: as §2
Mus musculus [11] = experiment: In vivo natural killer cell response in splenocytes of mice injected with 2 mg intravenous dose % lysis of YAC-1 cells at effector: target ratio of 25:1; type: functional; in short: as §5
Mus musculus [12] = experiment: In vivo natural killer cell response in splenocytes of mice injected with 2 mg parenteral dose % lysis of YAC-1 cells at effector: target ratio of 200:1; type: functional; in short: as §4
Mus musculus [13] = experiment: In vivo natural killer cell response in splenocytes of mice injected with 2 mg subcutaneous dose. % lysis of YAC-1 cells at effector: target ratio of 50:1; type: functional; in short: as §2
Mus musculus [14] = experiment: In vivo natural killer cell response in splenocytes of mice injected with 2 mg parenteral dose. % lysis of YAC-1 cells at effector: target ratio of 100:1; type: functional; in short: as §4
Mus musculus [15] = experiment: In vivo natural killer cell response in splenocytes of mice injected with 2 mg intravenous dose. % lysis of YAC-1 cells at effector: target ratio of 200:1; type: functional; in short: as §5
Mus musculus [16] = organism: Mus musculus; experiment: Augment antibody response of B cells to sheep red blood cell (SRBC) challenge (adjuvanticity); type: functional; conditions: read-out: ED50 (the source's name); in short: as §1
Mus musculus [17] = experiment: In vivo natural killer cell response in splenocytes of mice injected with 2 mg intravenous dose. % lysis of YAC-1 cells at effector: target ratio of 100:1; type: functional; in short: as §5
Mus musculus [18] = experiment: In vivo natural killer cell response in splenocytes of mice injected with 2 mg subcutaneous dose. % lysis of YAC-1 cells at effector: target ratio of 100:1; type: functional; in short: as §2
Mus musculus [19] = organism: Mus musculus; experiment: Effective dose for its ability to act as B-cell mitogens (mitogenicity); Neg indicates a response lower than vehicle control; type: functional; in short: as §3
Mus musculus [20] = organism: Mus musculus; experiment: Tested to augment the antibody response of B cells to sheep red blood cell (SRBC) challenge (adjuvanticity); Neg indicates a response lower than vehicle control; type: functional, cell-based; in short: as §1
YAC-1 [21] = experiment: Stimulation of natural killer (NK) response in Yac-1 cell line (mouse, lymphoma); Neg indicates a response lower than vehicle control; type: functional, cell-based
YAC-1 [22] = experiment: Percent of maximum response was tested for its ability to stimulate the natural killer (NK) response in murine in vitro cell assays; type: functional, Mus musculus
Mus musculus [23] = organism: Mus musculus; experiment: Effective dose was tested for its ability to act as B-cell mitogens (mitogenicity); type: functional; conditions: read-out: ED50 (the source's name); in short: as §3
YAC-1 [24] = experiment: Tested for its ability to stimulate the natural killer (NK) response in murine in vitro cell assays; type: functional; conditions: Mus musculus, read-out: ED50 (the source's name)
Mus musculus [25] = experiment: In vivo natural killer cell response in splenocytes of mice injected with 2 mg parenteral dose % lysis of YAC-1 cells at effector: target ratio of 100:1; type: functional; in short: as §4
Mus musculus [26] = experiment: In vivo natural killer cell response in splenocytes of mice injected with 2 mg intravenous dose % lysis of YAC-1 cells at effector: target ratio of 100:1; type: functional; in short: as §5
Mus musculus [27] = experiment: In vivo natural killer cell response in splenocytes of mice injected with 2 mg parenteral dose % lysis of YAC-1 cells at effector: target ratio of 50:1; type: functional; in short: as §4
Mus musculus [28] = experiment: In vivo natural killer cell response in splenocytes of mice injected with 2 mg intravenous dose % lysis of YAC-1 cells at effector: target ratio of 50:1; type: functional; in short: as §5
Mus musculus [29] = experiment: In vivo natural killer cell response in splenocytes of mice injected with 2 mg intravenous dose % lysis of YAC-1 cells at effector: target ratio of 200:1; type: functional; in short: as §5

Row | Compound | Max response (Mus musculus [1]) | Max response (YAC-1 [2]) | EC50 (Mus musculus [4]) | EC50 (YAC-1 [5]) | Max response (Mus musculus [9]) | EC50 (Mus musculus [16]) | ED50 (Mus musculus [19]) | ED50 (Mus musculus [20]) | ED50 (YAC-1 [21]) | further results
1 | C=CCn1c(=O)n([C@@H]2O[C@H](CO)[C@@H](O)[C@H]2O)c2nc(N)[nH]c(=O)c21 [LOXORIBINE] | 100% | 100% | 10 µM | 13 µM | 100% | 3 µM |  |  |  | Ratio (Mus musculus [3]): 27.6; Ratio (Mus musculus [6]): 7.7; Ratio (Mus musculus [7]): 11.8; Ratio (Mus musculus [8]): 38.6; Ratio (Mus musculus [10]): 9.3; Ratio (Mus musculus [11]): 22.8; Ratio (Mus musculus [12]): 29.6; Ratio (Mus musculus [13]): 12.7; Ratio (Mus musculus [14]): 18.9; Ratio (Mus musculus [15]): 52.2; Ratio (Mus musculus [17]): 48.9; Ratio (Mus musculus [18]): 19.5
2 | Nc1nc(O)c2c(n1)n(C1OC(CO)[C@@H](O)[C@H]1O)c(=O)n2Cc1ccc([N+](=O)[O-])cc1 (some centres not stated) | 147% | 50% | 50 µM | 48 µM | 16% | 40 µM |  |  |  | Ratio (Mus musculus [3]): 27.4 and 9.9; Ratio (Mus musculus [13]): 15.8; Ratio (Mus musculus [18]): 20.7
3 | Nc1nc(O)c2nc(S)n([C@H]3O[C@H](CO)[C@@H](O)[C@H]3O)c2n1 | 8% | 0% |  |  | 6% |  | Negative | Negative | Negative | 
4 | Cn1c(=O)n2c3c1c(=O)nc(N)n3CC1OC2[C@H](O)C1O (single isomer, unassigned) | 9% | 6% |  |  | 0% |  | Negative | Negative | Negative | 
5 | Cc1nc2nc3c(c(O)n2n1)n(CCN1CCCCC1)c(=O)n3C1OC(CO)[C@@H](O)[C@H]1O (some centres not stated) | 1% | 0% |  |  | 0.1% |  | Negative | Negative | Negative | 
6 | C=CCn1c(=O)n(C2CN(CCCC)CC(CO)O2)c2nc(N)nc(O)c21 (configuration not stated) | 38% |  |  |  | 52% | 5 µM |  |  |  | Max response (YAC-1 [22]): 94%; EC50 (Mus musculus [23]): 49 µM; EC50 (YAC-1 [24]): 17 µM
7 | C=CCn1c(=O)n(C2C[C@H](O)C(CO)O2)c2nc(N)nc(O)c21 (some centres not stated) | 99% | 75% |  | 100 µM | 131% | 30 µM |  |  |  | EC50 (Mus musculus [23]): 134 µM
8 | CCCn1c(=O)n(C2CCC(CO)O2)c2nc(NC(=O)C(C)(C)C)nc(O)c21 (configuration not stated) | 19% | 0% |  |  | 4% |  | Negative | Negative | Negative | 
9 | C=CCn1c(=O)n(C2C=CC(CO)O2)c2nc(N)nc(O)c21 (configuration not stated) | 45% | 89% | 30 µM | 11 µM | 84% | 6 µM |  |  |  | Ratio (Mus musculus [25]): 33.2 and 15.7; Ratio (Mus musculus [26]): 36.4; Ratio (Mus musculus [11]): 16.1; Ratio (Mus musculus [12]): 50.8; Ratio (Mus musculus [27]): 25.2; Ratio (Mus musculus [28]): 25.7; Ratio (Mus musculus [29]): 47.4
10 | C=CCn1c(=O)n([C@@H]2O[C@H](CO)[C@H]3OC(C)(CCC(=O)NC)O[C@H]32)c2nc(N)nc(O)c21 (some centres not stated) | 9% | 0% |  |  | 0% |  | Negative | Negative | Negative | 
